{
  "source": "ChEMBL document CHEMBL4316597",
  "about": "“Design, Synthesis, and Biological Evaluation of Itaconic Acid Derivatives as Potential Anti-Influenza Agents” (J Med Chem, 2019)",
  "key": {"Influenza A virus [1]": {"tested_on": "Influenza A virus", "assay": "Antiviral activity against Influenza A virus (A/WSN/33) infected in MDCK cells at 10 uM added at 6 hrs to 9 hrs post infection and measured after 9 hrs by plaque assay", "assay_type": "functional, organism-based", "details": "A/WSN/1933(H1N1)", "outline": "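MDCK monolayers exposed to compound (1 or 10 μM) over windows of −3, −1, 0, 3 or 6 to 9 h pi. A/WSN/33 adsorbed at MOI 0.1 from −1 to 0 h, then removed with a PBS wash. Supernatant taken at 9 h pi and titred by plaque assay, normalised to virus-only (100%). Average of three independent experiments.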"}, "[2]": {"assay": "Selectivity ratio of CC50 for MDCK cells to EC50 for Influenza A virus (A/WSN/33)", "assay_type": "toxicity", "details": "dog, read-out: Ratio CC50/EC50", "outline": "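SI is calculated as CC50 (MDCK, 72 h MTT) divided by EC50 (72 h crystal-violet CPE assay in MDCK).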"}, "[3]": {"assay": "Cytotoxicity against human RD cells assessed as cell death after 72 hrs by MTT assay", "assay_type": "cell-based", "outline": "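MDCK or RD cells at 2 × 10^4/well in E10, overnight at 37 °C/5% CO2, DPBS wash, then exposed to graded compound concentrations for 72 h. MTT added for 3 h, formazan dissolved in DMSO, absorbance read at 570 nm. CC50 (50% cell death) by Reed–Muench.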"}, "[4]": {"assay": "Selectivity ratio of CC50 for MDCK cells to EC50 for Influenza A virus A/TW/00642/14", "assay_type": "toxicity", "details": "dog, read-out: Ratio CC50/EC50", "outline": "(§1)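 MDCK cells (2 × 10^4/well, E10, 16–24 h) infected at nine-fold TCID50 with compound for 72 h, 37 °C, 5% CO2. Cells were fixed in 4% paraformaldehyde and stained with crystal violet; EC50 is from Reed–Muench. For CC50, cells had compound alone for 72 h, then MTT 3 h, DMSO, A570, Reed–Muench. SI = CC50/EC50; three independent experiments.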"}, "Influenza A virus [5]": {"tested_on": "Influenza A virus", "assay": "Inhibition of viral RNA synthesis in Influenza A virus (A/WSN/33) infected in MDCK cells assessed as effect on matrix protein 1 RNA level at 10 uM measured up to 9 hrs post infection by RT-qPCR analysis", "assay_type": "functional, organism-based", "details": "A/WSN/1933(H1N1)", "outline": "(§2)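 MDCK monolayers (5 × 10^5/well) infected with A/WSN/33, then given 10 μM compound during or after infection. Total RNA extracted with TRIzol at 0, 3, 6 and 9 h pi. Viral RNA quantified by RT-qPCR with M1-specific primers, GAPDH used for quantitative standards. Representative of three independent experiments.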"}, "enterovirus D68": {"tested_on": "enterovirus D68", "assay": "Antiviral activity against Enterovirus D68 TW/2795/2014 clade B3 infected in human RD cells after 72 hrs by crystal violet-staining based assay", "assay_type": "functional, organism-based", "details": "Enterovirus D, TW/2795/2014 clade B3, RD", "outline": "(§3)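 Cells seeded at 2 × 10^4/well in E10 (DMEM, 10% FBS), 16–24 h at 37 °C/5% CO2, washed with DPBS, then infected at nine-fold TCID50 with or without serial compound concentrations. Influenza is run in MDCK and enterovirus/rhinovirus in RD. Incubated 72 h, fixed in 4% paraformaldehyde, stained with 0.1% crystal violet, and read for cell density. EC50 = 50% CPE inhibition by Reed–Muench; mean ± S.D. of at least three runs.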"}, "Influenza A virus [6]": {"tested_on": "Influenza A virus", "assay": "Inhibition of viral RNA synthesis in Influenza A virus (A/WSN/33) infected in MDCK cells at 10 uM measured up to 9 hrs post infection by RT-qPCR analysis", "assay_type": "functional, organism-based", "details": "A/WSN/1933(H1N1)", "outline": "as §2"}, "Enterovirus [7]": {"tested_on": "Enterovirus", "assay": "Antiviral activity against Rhinovirus 71803 infected in human RD cells after 72 hrs by crystal violet-staining based assay", "assay_type": "functional, organism-based", "details": "Enterovirus, 71803, RD", "outline": "as §3"}, "[8]": {"assay": "Selectivity ratio of CC50 for MDCK cells to EC50 for Influenza A virus A/TW/3446/02 (H3N2)", "assay_type": "toxicity", "details": "dog, read-out: Ratio CC50/EC50", "outline": "as §1"}, "MDCK [9]": {"tested_on": "MDCK", "assay": "Cytotoxicity against MDCK cells at 10 uM after 12 to 36 hrs by microscopic analysis", "assay_type": "cell-based, Canis lupus familiaris", "details": "dog", "outline": "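MDCK cells (2 × 10^5/well) grown 16–24 h, infected with A/WSN/33 at MOI 0.5 for 1 h, rinsed twice with DPBS, then kept in serum-free E0 with 10 μM compound at 37 °C. Cell morphology checked by light microscopy at 12 and 36 h pi. Drug-only and virus-only arms included; three repetitions.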"}, "Influenza A virus [10]": {"tested_on": "Influenza A virus", "assay": "Inhibition of viral protein synthesis in Influenza A virus (A/WSN/33) infected in MDCK cells assessed as effect on M1 protein level at 10 uM measured up to 9 hrs post infection by Western blot analysis", "assay_type": "functional, organism-based", "details": "A/WSN/1933(H1N1)", "outline": "(§4)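 MDCK cells (5 × 10^5/well) infected with A/WSN/33 at MOI 0.1, washed twice, then held in E0 with or without 10 μM compound. Lysed in Triton X-100/deoxycholate buffer, equal protein separated by SDS-PAGE, and immunoblotted for viral proteins with GAPDH as loading control. Time-course harvests up to 9 h pi.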"}, "[11]": {"assay": "Selectivity ratio of CC50 for MDCK cells to EC50 for Influenza A virus A/TW/01061/14", "assay_type": "toxicity", "details": "dog, read-out: Ratio CC50/EC50", "outline": "as §1"}, "MDCK [12]": {"tested_on": "MDCK", "assay": "Inhibition of CRM1 in MDCK cells infected with Influenza A virus (A/WSN/33) assessed as reduction in CRM1-mediated viral protein nuclear export by measuring reduction in NP protein distribution to cytoplasm at 10 uM measured after 9 hrs post infection by IF-staining based microscopy", "assay_type": "cell-based", "details": "Canis lupus familiaris", "outline": "(§5)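 MDCK cells grown on coverslips (2 × 10^5/well, 16 h), infected at MOI 0.1 for 1 h, washed, then kept in E0 with test compound (1 or 10 μM) or LMB 10 nM; DMSO 0.05% as mock. Fixed at 9 h pi in 4% paraformaldehyde and immunostained for M1, NP, NS2 or PA (1:50), with Hoechst nuclear stain. Viewed by confocal microscopy at 63×. NP nuclear/cytoplasmic intensity ratio quantified; three independent experiments.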"}, "Influenza A virus [13]": {"tested_on": "Influenza A virus", "assay": "Inhibition of viral protein synthesis in Influenza A virus (A/WSN/33) infected in MDCK cells assessed as effect on HA protein level at 10 uM measured up to 9 hrs post infection by Western blot analysis", "assay_type": "functional, organism-based", "details": "A/WSN/1933(H1N1)", "outline": "as §4"}, "Enterovirus [14]": {"tested_on": "Enterovirus", "assay": "Antiviral activity against Rhinovirus 71903 infected in human RD cells after 72 hrs by crystal violet-staining based assay", "assay_type": "functional, organism-based", "details": "Enterovirus, 71903, RD", "outline": "as §3"}, "Influenza A virus [15]": {"tested_on": "Influenza A virus", "assay": "Antiviral activity against pandemic Influenza A virus A/TW/2235/09 (H1N1) SO4 infected in MDCK cells after 72 hrs by crystal violet-staining based assay", "assay_type": "functional, organism-based", "details": "A/TW/2235/09 (H1N1) SO4, MDCK", "outline": "as §3"}, "[16]": {"target": "Hemagglutinin (Influenza A virus) (UniProt B4URE7)", "sequence (B4URE7 as listed by the source)": "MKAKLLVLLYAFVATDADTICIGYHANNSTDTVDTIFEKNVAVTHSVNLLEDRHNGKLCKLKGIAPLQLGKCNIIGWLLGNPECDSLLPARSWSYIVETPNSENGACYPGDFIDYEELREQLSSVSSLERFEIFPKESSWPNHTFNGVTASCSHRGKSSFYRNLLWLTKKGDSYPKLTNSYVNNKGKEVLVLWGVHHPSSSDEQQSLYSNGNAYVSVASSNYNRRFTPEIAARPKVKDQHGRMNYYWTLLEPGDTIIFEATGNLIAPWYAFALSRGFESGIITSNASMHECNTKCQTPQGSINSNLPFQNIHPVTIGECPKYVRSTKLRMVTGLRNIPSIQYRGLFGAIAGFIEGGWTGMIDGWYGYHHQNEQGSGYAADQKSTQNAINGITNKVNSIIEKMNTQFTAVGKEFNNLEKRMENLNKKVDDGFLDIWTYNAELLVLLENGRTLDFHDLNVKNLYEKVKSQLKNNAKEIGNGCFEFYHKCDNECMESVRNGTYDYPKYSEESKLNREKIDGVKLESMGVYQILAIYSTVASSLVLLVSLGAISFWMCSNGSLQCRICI", "assay": "Inhibition Influenza A virus (A/WSN/33) HA infected in guinea pig RBC assessed as reduction in hemagglutination at serial dilution from 50 uM after 1 hr by HAI assay", "details": "Influenza A virus (A/WSN/1933(H1N1))", "outline": "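Virus titrated on 0.5% guinea pig RBCs to define 1 HA unit; 4 HA units used. Compound two-fold serially diluted from 50 µM and mixed with virus for 30 min at room temperature, or tested without virus for direct agglutination. 0.5% RBCs then added and agglutination scored after 1 h. DMSO/RBC-only and virus-only controls included.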"}, "Influenza A virus [17]": {"tested_on": "Influenza A virus", "assay": "Inhibition of viral protein sub-cellular distribution in Influenza A virus (A/WSN/33) infected in MDCK cells assessed as reduction in M1 protein distribution to cytoplasm at 10 uM measured after 9 hrs post infection by IF-staining based microscopy", "assay_type": "functional, organism-based", "details": "A/WSN/1933(H1N1)", "outline": "as §5"}},
  "note": "pEC50: −log10 of the molar value. Activity calls are given as the source filed them. No cut-off for these calls is given here.",
  "data": [
    {"molecule": "C=C(CC(=O)Nc1ccc(F)cc1F)C(=O)Nc1ccc(F)cc1F", "values": [
      {"measurement": "Activity", "setting": "Influenza A virus [1]", "value": "inactive"},
      {"measurement": "selectivity ratio", "setting": "[2]", "value": 29.8},
      {"measurement": "CC50 at 72 h", "setting": "[3]", "value": 74.6, "unit": "µM"},
      {"measurement": "selectivity ratio", "setting": "[4]", "value": 25},
      {"measurement": "inhibition", "setting": "Influenza A virus [5]", "value": "inactive"},
      {"measurement": "pEC50", "setting": "enterovirus D68", "value": "< 4.30"},
      {"measurement": "inhibition", "setting": "Influenza A virus [6]", "value": "inactive"},
      {"measurement": "pEC50", "setting": "Enterovirus [7]", "value": "< 4.30"},
      {"measurement": "selectivity ratio", "setting": "[8]", "value": 18},
      {"measurement": "Activity", "setting": "MDCK [9]", "value": "Non-Toxic"},
      {"measurement": "inhibition", "setting": "Influenza A virus [10]", "value": "inactive"},
      {"measurement": "selectivity ratio", "setting": "[11]", "value": 21},
      {"measurement": "inhibition", "setting": "MDCK [12]", "value": "Active"},
      {"measurement": "inhibition", "setting": "Influenza A virus [13]", "value": "inactive"},
      {"measurement": "pEC50", "setting": "Enterovirus [14]", "value": "< 4.30"},
      {"measurement": "pEC50", "setting": "Influenza A virus [15]", "value": 5.63},
      {"measurement": "inhibition", "setting": "[16]", "value": "inactive"},
      {"measurement": "inhibition", "setting": "Influenza A virus [17]", "value": "inactive"}
    ]}
  ]
}
